ChEMBL document CHEMBL3232922, “Discovery and SAR of 6-alkyl-2,4-diaminopyrimidines as histamine H₄ receptor antagonists” (J Med Chem, 2014)
Calls of active or inactive are those of the source. The calls are words filed in the database; no cut-off is given here.

How the values were obtained:
Histamine H4 receptor [1] = target: T1, Histamine H4 receptor (Homo sapiens, UniProt Q9H3N8); assay: Antagonist activity at human histamine H4 receptor expressed in SK-N-MC cells assessed as reduction of histamine-induced inhibition of cAMP-mediated beta-galactosidase reporter gene activity treated 10 mins prior to histamine challenge by microplate reader analysis; type: functional, cell-based; conditions: read-out: pA2 (converted)
Histamine H4 receptor [2] = target: T1, Histamine H4 receptor; assay: Displacement of [3H]histamine from human recombinant histamine H4 receptor expressed in SK-N-MC cells after 45 mins by competition binding analysis; type: cell-based
Histamine H4 receptor [3] = target: T1, Histamine H4 receptor; assay: Agonist activity at human H4 receptor; conditions: read-out: EC50
[4] = Oral bioavailability in rat at 10 mg/kg; type: ADME, organism-based; conditions: in vivo
[5] = Cmax in rat at 10 mg/kg, po; type: ADME, organism-based; set-up: dose 10 mg/kg, route oral; conditions: in vivo
Histamine H4 receptor [6] = target: T2, Histamine H4 receptor (Mus musculus, UniProt Q91ZY2); assay: Displacement of [3H]histamine from mouse histamine H4 receptor expressed in SK-N-MC cells after 45 mins by competition binding analysis; type: cell-based
T2 sequence (Q91ZY2 whole entry): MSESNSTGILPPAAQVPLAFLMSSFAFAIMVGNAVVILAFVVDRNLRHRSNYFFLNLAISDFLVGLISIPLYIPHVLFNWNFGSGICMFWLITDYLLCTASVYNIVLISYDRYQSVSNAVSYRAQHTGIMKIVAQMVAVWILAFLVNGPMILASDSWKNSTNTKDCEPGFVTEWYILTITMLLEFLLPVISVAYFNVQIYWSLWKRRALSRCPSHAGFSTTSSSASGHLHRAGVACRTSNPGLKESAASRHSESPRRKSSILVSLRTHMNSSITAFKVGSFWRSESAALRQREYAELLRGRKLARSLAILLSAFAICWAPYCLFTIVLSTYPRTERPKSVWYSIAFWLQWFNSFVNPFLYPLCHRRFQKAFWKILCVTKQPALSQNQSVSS
Procedure, shortened: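 Transfected cells expressing the H4 receptor, competition against [3H]histamine. Ki is the geometric mean of at least three independent determinations (each in triplicate), calculated by the Cheng–Prusoff equation.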

[7] = Fraction unbound in human plasma; type: ADME, cell-free
Histamine H3 receptor = Histamine H3 receptor (Homo sapiens, UniProt Q9Y5N1); assay: Displacement of [3H]N-alpha-methylhistamine from human recombinant histamine H3 receptor expressed in SK-N-MC cells after 45 mins by competition binding analysis; type: cell-based
Histamine H4 receptor [8] = target: T2, Histamine H4 receptor; assay: Antagonist activity at mouse histamine H4 receptor expressed in SK-N-MC cells assessed as reduction of histamine-induced inhibition of cAMP-mediated beta-galactosidase reporter gene activity treated 10 mins prior to histamine challenge by microplate reader analysis; type: functional, cell-based; conditions: read-out: pA2 (converted)
[9] = Half life in rat at 10 mg/kg, po; type: ADME, organism-based; set-up: dose 10 mg/kg, route oral; conditions: in vivo
[10] = Half life in rat at 2 mg/kg, iv; type: ADME, organism-based; set-up: dose 2 mg/kg, route intravenous; conditions: in vivo
[11] = Permeability from apical to basolateral side in human Caco cells; type: ADME, cell-based; conditions: Caco-2, read-out: permeability
[12] = Volume of distribution at steady state in rat at 2 mg/kg, iv; type: ADME, organism-based; set-up: dose 2 mg/kg, route intravenous; conditions: in vivo, read-out: Vdss
[13] = Half life in rat microsomes; type: ADME, Microsome
[14] = Half life in human microsomes; type: ADME, Microsome
Mus musculus = assay: Antiinflammatory activity in po dosed Balb/c mouse assessed as inhibition of LPS-induced TNF-alpha release at plasma concentration of 62.5 nM administered 30 mins prior to LPS challenge measured after 2 hrs by ELISA; type: functional, organism-based
[15] = target: Voltage-gated inwardly rectifying potassium channel KCNH2 (Homo sapiens, UniProt Q12809); assay: Inhibition of human ERG channel transfected in HEK293 cells assessed as reduction in delayed rectifier current by patch clamp assay; type: cell-based
Procedure, shortened: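 The delayed rectifier current (IKr) was recorded in hERG-transfected HEK293 cells with the compound at 3 μM.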

[16] = AUC in rat at 2 mg/kg, iv; type: ADME, organism-based; set-up: dose 2 mg/kg, route intravenous; conditions: plasma
[17] = Clearance in rat at 2 mg/kg, iv; type: ADME, organism-based; set-up: dose 2 mg/kg, route intravenous; conditions: in vivo
[18] = Permeability from basolateral to apical side in human Caco cells; type: ADME, cell-based; conditions: Caco-2, read-out: permeability

T1 sequence (Q9H3N8 whole entry): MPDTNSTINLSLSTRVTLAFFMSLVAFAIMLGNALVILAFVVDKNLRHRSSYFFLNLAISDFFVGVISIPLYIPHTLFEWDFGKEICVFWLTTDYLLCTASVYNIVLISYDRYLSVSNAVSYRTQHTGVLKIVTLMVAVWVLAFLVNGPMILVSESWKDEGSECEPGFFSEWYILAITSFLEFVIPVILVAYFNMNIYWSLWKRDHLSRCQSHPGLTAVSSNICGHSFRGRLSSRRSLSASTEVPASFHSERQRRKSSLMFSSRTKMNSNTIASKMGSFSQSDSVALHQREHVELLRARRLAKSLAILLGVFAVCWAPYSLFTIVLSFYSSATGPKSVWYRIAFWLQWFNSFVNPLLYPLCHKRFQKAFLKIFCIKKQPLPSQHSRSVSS
Sequence of Histamine H3 receptor (Q9Y5N1 whole entry): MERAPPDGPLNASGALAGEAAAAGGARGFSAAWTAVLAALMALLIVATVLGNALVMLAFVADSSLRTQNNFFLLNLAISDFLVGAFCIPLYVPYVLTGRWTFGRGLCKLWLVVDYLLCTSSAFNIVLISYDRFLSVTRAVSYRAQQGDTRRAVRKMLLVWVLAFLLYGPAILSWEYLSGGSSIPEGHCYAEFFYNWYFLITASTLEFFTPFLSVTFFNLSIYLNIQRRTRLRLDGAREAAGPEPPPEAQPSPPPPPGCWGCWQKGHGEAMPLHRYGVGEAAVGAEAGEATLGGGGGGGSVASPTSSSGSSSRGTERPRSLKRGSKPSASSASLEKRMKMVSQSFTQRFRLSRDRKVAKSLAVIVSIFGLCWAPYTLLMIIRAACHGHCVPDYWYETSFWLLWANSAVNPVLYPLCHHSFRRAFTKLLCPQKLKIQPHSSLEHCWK
Sequence of Voltage-gated inwardly rectifying potassium channel KCNH2 (Q12809 whole entry): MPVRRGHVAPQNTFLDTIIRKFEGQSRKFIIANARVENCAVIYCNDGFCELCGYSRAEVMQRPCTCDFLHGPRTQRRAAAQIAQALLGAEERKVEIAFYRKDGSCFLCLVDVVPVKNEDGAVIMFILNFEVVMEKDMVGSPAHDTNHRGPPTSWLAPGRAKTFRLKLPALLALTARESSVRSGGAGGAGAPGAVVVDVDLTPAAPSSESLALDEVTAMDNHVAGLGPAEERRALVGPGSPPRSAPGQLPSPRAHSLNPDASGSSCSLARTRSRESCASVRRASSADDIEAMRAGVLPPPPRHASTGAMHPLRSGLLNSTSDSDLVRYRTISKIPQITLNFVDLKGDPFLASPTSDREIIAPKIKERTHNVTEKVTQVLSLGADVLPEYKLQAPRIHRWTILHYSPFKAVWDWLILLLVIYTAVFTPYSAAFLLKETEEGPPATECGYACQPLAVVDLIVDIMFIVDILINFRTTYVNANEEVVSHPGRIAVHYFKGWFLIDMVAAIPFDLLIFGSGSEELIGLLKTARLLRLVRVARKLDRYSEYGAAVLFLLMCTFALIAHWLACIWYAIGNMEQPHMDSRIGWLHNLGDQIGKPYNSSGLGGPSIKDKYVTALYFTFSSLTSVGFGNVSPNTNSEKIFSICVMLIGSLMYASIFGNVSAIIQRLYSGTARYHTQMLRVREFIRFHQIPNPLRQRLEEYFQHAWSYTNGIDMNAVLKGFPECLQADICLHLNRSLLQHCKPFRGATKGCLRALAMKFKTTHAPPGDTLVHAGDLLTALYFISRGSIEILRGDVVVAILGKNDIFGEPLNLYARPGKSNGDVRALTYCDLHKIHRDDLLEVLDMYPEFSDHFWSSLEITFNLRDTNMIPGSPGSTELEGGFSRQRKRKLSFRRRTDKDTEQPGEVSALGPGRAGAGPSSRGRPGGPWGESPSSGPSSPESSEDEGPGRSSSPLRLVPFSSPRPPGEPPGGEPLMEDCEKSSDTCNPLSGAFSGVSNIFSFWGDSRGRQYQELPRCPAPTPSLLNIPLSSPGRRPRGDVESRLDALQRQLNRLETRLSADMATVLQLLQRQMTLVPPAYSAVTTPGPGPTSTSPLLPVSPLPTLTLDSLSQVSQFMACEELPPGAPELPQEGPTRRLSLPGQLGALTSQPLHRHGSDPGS

Row | Structure (SMILES) | Kb (Histamine H4 receptor [1]) [nM] | Ki (Histamine H4 receptor [2]) [nM] | EC50 (Histamine H4 receptor [3]) [nM] | also measured
1 | CN[C@@H]1CCN(c2cc(C3CCC3)nc(N)n2)C1 | 0.398 | 2.4 | > 10000 | –
2 | Nc1nc(C2CCCC2)cc(N2CC(N)C2)n1 | 25.1 | 5.5 | 1300 | –
3 | Nc1nc(C2CCCC2)cc(N2C[C@H]3CCN[C@H]3C2)n1 | 0.1 | 2.9 | > 10000 | –
4 | CCc1cc(N2CC[C@@H](NC)C2)nc(N)n1 | 10 | – | > 10000 | bioavailability [4]: 50%; Cmax [5]: 1500 nM; Ki (Histamine H4 receptor [6]): 62 nM; fraction unbound [7]: 0.26; Ki (Histamine H3 receptor): 670 nM; Kb (Histamine H4 receptor [8]): 50.1 nM; half-life [9]: 9.7 h; half-life [10]: 5.3 h; Papp A→B [11]: 54 ×10⁻⁶ cm/s; Vd [12]: 6.3 L/kg; half-life [13]: 1.05 h; half-life [14]: > 2 h; inhibition (Mus musculus): Active; INH [15]: > 10 µM; AUC [16]: 11 µM·h; clearance [17]: 5 mL/min/kg; Papp B→A [18]: 14 ×10⁻⁶ cm/s
5 | CN1CCN(C(=O)c2nc3cc(Cl)ccc3[nH]2)CC1 | – | 20 | – | –
6 | Cc1cnc(OCCCCC2CCN(C)CC2)cc1-c1nc2c(C)c(F)ccc2[nH]1 | – | 5 | – | –
7 | CN[C@@H]1CCN(c2cc(C34CC5CC(CC(C5)C3)C4)nc(N)n2)C1 | < 0.1 | 1.7 | > 10000 | –
8 | Nc1nc(C2CCCC2)cc(N2CCC3(CCCN3)C2)n1 (stereo unspecified) | 2.51 | 11.2 | > 10000 | –
